Measurements reported in ChEMBL document CHEMBL1155278, “3,4-Diaryl-isoxazoles and -imidazoles as potent dual inhibitors of p38alpha mitogen activated protein kinase and casein kinase 1delta” (J Med Chem, 2009).

Experiments:
[1] = target: Tyrosine-protein kinase BTK (Homo sapiens) (UniProt Q06187); experiment: Inhibition of BTK assessed as residual activity at 0.1 uM by Cherenkov counting relative to control in presence of 50 uM ATP
Summary of the method: (§1)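 Single-concentration screen at 0.1 µM across a panel of 76 protein kinases. Each kinase was run at an ATP concentration approximating its ATP Km. Results are % mean residual activity versus control assays without compound (n = 3 ± SD).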

[2] = target: Dual specificity mitogen-activated protein kinase kinase 1 (Homo sapiens) (UniProt Q02750); experiment: Inhibition of MKK1 at 0.1 uM by Cherenkov counting in presence of 5 uM ATP
Sequence of Dual specificity mitogen-activated protein kinase kinase 1 (Homo sapiens) (Q02750 whole entry): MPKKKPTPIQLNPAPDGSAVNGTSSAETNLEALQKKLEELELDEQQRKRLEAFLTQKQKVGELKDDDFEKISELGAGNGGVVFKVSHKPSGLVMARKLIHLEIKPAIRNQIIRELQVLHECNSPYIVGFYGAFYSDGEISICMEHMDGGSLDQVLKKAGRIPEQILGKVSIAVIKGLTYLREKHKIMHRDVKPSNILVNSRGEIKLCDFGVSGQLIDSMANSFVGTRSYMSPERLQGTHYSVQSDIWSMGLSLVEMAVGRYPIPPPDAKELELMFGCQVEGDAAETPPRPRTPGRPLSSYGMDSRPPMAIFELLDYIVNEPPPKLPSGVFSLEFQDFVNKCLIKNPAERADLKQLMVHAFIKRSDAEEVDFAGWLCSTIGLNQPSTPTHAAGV
Summary of the method: (§2)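 Single-concentration selectivity screen at 0.1 μM against a panel of 76 protein kinases. Each kinase was run at an ATP level approximating its Km for ATP. Output is mean residual activity as % of the control assay without compound, n = 3 ± SD.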

[3] = target: Tyrosine-protein kinase Yes (Homo sapiens) (UniProt P07947); experiment: Inhibition of YES1 at 0.1 uM by Cherenkov counting in presence of 20 uM ATP
Sequence of Tyrosine-protein kinase Yes (Homo sapiens) (P07947 2-543 limits assumed): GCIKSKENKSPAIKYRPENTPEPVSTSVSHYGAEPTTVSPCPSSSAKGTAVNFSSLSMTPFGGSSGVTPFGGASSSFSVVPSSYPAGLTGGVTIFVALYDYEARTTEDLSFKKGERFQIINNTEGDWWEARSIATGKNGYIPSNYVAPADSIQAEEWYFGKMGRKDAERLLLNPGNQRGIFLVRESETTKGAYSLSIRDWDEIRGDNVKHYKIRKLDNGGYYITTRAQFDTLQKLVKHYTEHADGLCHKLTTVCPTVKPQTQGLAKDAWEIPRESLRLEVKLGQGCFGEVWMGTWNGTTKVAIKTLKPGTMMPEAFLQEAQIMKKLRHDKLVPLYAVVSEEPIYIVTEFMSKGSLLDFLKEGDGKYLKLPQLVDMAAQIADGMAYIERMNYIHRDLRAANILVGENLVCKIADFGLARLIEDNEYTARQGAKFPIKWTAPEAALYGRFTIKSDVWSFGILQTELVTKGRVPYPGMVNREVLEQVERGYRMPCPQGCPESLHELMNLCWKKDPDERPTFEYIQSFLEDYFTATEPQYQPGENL
Summary of the method: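 Single-concentration screen at 0.1 μM in a 76-kinase panel. ATP for each kinase was set near its Km for ATP. Residual activity is given as a percentage of control assays without compound, mean of n = 3 ± SD.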

[4] = target: Dual specificity mitogen-activated protein kinase kinase 1 (Homo sapiens) (UniProt Q02750); experiment: Inhibition of MKK1 assessed as residual activity at 0.1 uM by Cherenkov counting relative to control in presence of 5 uM ATP; summary of the method: as §2
[5] = target: Calcium/calmodulin-dependent protein kinase type 1 (Homo sapiens) (UniProt Q14012); experiment: Inhibition of CAMK1 assessed as residual activity at 0.1 uM by Cherenkov counting relative to control in presence of 50 uM ATP; summary of the method: as §1
Sequence of Calcium/calmodulin-dependent protein kinase type 1 (Homo sapiens) (Q14012 whole entry, looked up): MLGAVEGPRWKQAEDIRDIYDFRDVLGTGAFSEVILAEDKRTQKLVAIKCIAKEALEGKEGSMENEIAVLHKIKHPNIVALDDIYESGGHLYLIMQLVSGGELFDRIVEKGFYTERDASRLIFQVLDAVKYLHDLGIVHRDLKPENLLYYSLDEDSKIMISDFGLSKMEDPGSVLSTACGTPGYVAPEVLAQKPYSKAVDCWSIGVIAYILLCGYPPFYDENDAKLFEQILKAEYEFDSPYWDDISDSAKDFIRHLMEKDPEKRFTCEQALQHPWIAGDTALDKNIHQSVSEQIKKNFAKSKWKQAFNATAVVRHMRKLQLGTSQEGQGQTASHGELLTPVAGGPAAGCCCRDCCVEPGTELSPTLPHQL

[6] = target: Serine/threonine-protein kinase pim-1 (Homo sapiens) (UniProt P11309); experiment: Inhibition of PIM1 assessed as residual activity at 0.1 uM by Cherenkov counting relative to control in presence of 20 uM ATP; summary of the method: as §2
Sequence of Serine/threonine-protein kinase pim-1 (Homo sapiens) (P11309 whole entry, looked up): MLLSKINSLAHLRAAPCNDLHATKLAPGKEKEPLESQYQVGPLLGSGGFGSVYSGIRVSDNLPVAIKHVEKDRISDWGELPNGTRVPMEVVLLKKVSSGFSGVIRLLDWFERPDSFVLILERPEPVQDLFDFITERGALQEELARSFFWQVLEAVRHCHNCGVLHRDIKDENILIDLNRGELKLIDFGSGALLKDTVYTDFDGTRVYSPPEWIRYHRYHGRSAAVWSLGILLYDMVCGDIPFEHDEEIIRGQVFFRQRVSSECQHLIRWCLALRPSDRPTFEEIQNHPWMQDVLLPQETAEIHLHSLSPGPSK

[7] = target: Serine/threonine-protein kinase PAK 6 (Homo sapiens) (UniProt Q9NQU5); experiment: Inhibition of PAK6 assessed as residual activity at 0.1 uM by Cherenkov counting relative to control in presence of 20 uM ATP; summary of the method: as §2
[8] = target: RAC-alpha serine/threonine-protein kinase (Homo sapiens) (UniProt P31749); experiment: Inhibition of PKBalpha assessed as residual activity at 10 uM by Cherenkov counting relative to control in presence of 5 uM ATP
Summary of the method: (§3)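 Single-concentration profiling at 10 μM in a 78-kinase panel. Kinase activity is expressed as a percentage of control assays run without compound.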

[9] = target: Ribosomal protein S6 kinase beta-1 (Homo sapiens) (UniProt P23443); experiment: Inhibition of S6K1 assessed as residual activity at 10 uM by Cherenkov counting relative to control in presence of 20 uM ATP; summary of the method: as §3
Sequence of Ribosomal protein S6 kinase beta-1 (Homo sapiens) (P23443 whole entry, looked up): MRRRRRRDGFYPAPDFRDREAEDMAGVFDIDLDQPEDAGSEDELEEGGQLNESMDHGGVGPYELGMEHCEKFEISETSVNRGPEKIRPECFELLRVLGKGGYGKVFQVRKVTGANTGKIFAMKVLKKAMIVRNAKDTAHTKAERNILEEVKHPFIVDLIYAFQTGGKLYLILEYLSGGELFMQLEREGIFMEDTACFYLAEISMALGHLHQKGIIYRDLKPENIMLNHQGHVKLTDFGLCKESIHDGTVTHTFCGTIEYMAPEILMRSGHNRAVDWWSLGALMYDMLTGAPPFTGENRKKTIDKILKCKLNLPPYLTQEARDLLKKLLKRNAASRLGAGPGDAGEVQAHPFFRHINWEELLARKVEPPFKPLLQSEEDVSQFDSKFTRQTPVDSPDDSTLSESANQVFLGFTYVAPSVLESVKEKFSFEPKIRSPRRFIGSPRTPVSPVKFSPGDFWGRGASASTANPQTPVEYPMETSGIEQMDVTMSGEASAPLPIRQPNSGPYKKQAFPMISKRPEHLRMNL

[10] = target: Serine/threonine-protein kinase PLK1 (Homo sapiens) (UniProt P53350); experiment: Inhibition of PLK1 assessed as residual activity at 10 uM by Cherenkov counting relative to control in presence of 5 uM ATP; summary of the method: as §3
Sequence of Serine/threonine-protein kinase PLK1 (Homo sapiens) (P53350 whole entry): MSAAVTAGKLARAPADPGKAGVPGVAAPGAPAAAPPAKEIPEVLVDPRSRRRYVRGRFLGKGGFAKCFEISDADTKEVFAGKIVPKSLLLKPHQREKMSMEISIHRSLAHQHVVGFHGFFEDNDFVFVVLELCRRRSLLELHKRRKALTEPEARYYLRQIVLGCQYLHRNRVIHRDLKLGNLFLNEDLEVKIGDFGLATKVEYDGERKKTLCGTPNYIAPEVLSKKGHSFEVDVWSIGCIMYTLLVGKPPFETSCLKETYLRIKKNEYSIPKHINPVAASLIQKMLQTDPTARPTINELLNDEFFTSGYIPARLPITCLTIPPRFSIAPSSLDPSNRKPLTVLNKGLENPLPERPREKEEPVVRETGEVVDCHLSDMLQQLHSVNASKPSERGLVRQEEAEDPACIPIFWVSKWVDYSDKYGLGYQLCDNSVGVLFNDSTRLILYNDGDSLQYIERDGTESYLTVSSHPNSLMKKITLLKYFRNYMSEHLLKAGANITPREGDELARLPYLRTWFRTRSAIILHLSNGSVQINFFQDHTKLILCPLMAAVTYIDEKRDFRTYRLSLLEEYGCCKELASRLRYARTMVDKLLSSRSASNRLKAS

[11] = target: Serine/threonine-protein kinase Nek7 (Homo sapiens) (UniProt Q8TDX7); experiment: Inhibition of NEK7 assessed as residual activity at 10 uM by Cherenkov counting relative to control
Sequence of Serine/threonine-protein kinase Nek7 (Homo sapiens) (Q8TDX7 whole entry, looked up): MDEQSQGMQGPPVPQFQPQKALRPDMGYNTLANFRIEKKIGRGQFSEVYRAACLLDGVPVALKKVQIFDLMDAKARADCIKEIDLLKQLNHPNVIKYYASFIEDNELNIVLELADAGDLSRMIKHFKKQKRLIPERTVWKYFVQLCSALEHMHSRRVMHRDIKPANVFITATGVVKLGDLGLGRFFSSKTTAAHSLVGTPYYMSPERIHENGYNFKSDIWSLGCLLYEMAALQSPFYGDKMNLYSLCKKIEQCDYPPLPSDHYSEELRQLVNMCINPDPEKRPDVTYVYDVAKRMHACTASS

[12] = target: Serine/threonine-protein kinase pim-1 (Homo sapiens) (UniProt P11309); experiment: Inhibition of PIM1 assessed as residual activity at 10 uM by Cherenkov counting relative to control in presence of 20 uM ATP
[13] = target: Serine/threonine-protein kinase pim-2 (Homo sapiens) (UniProt Q9P1W9); experiment: Inhibition of PIM2 assessed as residual activity at 10 uM by Cherenkov counting relative to control in presence of 5 uM ATP
Sequence of Serine/threonine-protein kinase pim-2 (Homo sapiens) (Q9P1W9 whole entry, looked up): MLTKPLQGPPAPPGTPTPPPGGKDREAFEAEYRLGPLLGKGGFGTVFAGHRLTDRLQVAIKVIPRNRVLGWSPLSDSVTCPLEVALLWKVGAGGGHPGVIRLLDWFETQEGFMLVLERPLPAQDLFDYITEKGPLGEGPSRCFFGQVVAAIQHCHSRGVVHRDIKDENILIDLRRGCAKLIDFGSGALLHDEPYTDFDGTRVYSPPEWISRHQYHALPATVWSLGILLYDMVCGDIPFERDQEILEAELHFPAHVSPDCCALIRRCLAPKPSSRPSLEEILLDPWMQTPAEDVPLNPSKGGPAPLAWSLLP

[14] = target: Serine/threonine-protein kinase pim-3 (Homo sapiens) (UniProt Q86V86); experiment: Inhibition of PIM3 assessed as residual activity at 10 uM by Cherenkov counting relative to control in presence of 20 uM ATP
[15] = target: Tyrosine-protein kinase Lck (Homo sapiens) (UniProt P06239); experiment: Inhibition of Lck assessed as residual activity at 10 uM by Cherenkov counting relative to control in presence of 50 uM ATP
Sequence of Tyrosine-protein kinase Lck (Homo sapiens) (P06239 2-509 limits assumed): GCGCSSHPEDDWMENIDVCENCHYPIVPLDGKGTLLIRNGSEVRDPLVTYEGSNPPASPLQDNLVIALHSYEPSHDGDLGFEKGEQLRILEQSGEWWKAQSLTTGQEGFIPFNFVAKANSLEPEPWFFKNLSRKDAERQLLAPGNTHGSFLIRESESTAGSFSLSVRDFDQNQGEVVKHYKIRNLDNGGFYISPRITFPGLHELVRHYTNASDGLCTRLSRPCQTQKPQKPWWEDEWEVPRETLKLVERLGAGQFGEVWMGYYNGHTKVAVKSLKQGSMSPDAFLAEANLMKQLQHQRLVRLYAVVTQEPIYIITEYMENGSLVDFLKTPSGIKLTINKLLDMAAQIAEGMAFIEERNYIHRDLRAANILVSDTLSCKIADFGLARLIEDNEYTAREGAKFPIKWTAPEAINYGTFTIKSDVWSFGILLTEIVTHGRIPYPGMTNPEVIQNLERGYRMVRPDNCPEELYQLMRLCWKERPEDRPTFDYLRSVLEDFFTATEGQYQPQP

[16] = target: Fibroblast growth factor receptor 1 (Homo sapiens) (UniProt P11362); experiment: Inhibition of FGFR1 assessed as residual activity at 10 uM by Cherenkov counting relative to control in presence of 20 uM ATP
Sequence of Fibroblast growth factor receptor 1 (Homo sapiens) (P11362 22-822 limits assumed): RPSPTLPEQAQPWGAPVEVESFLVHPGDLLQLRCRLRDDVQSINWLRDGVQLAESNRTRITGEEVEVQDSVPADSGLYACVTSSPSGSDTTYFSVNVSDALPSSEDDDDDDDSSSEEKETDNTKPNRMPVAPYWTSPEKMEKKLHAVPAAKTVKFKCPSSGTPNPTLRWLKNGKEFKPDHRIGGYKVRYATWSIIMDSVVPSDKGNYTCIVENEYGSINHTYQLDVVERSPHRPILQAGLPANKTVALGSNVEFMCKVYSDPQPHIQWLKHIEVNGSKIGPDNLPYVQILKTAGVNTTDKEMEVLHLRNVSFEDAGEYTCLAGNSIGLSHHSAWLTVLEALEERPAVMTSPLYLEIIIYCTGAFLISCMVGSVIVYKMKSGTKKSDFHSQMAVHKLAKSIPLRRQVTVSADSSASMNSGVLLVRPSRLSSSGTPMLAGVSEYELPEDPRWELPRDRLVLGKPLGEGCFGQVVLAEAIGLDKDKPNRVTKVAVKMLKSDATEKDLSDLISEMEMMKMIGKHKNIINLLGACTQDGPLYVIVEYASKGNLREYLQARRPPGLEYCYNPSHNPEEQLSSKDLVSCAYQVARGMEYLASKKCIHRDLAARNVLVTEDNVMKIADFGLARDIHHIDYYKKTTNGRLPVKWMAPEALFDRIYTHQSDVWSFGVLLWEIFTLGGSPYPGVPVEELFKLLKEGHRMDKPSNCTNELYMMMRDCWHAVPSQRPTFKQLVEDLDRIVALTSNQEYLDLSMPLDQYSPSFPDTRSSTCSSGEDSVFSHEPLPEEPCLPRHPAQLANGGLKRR
Summary of the method: (§4)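 Single-point profiling at 10 µM in a panel of 78 protein kinases. Kinase activity is expressed as a percentage relative to control assays without compound.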

[17] = target: Insulin receptor-related protein (Homo sapiens) (UniProt P14616); experiment: Inhibition of IRR assessed as residual activity at 10 uM by Cherenkov counting relative to control in presence of 5 uM ATP
[18] = target: Ephrin type-A receptor 2 (Homo sapiens) (UniProt P29317); experiment: Inhibition of EPHA2 assessed as residual activity at 10 uM by Cherenkov counting relative to control in presence of 50 uM ATP; summary of the method: as §4
[19] = target: T1, Inhibitor of nuclear factor kappa-B kinase subunit epsilon (Homo sapiens) (UniProt Q14164); experiment: Inhibition of IKKepsilon assessed as residual activity at 10 uM by Cherenkov counting relative to control in presence of 50 uM ATP
T1 sequence (whole entry): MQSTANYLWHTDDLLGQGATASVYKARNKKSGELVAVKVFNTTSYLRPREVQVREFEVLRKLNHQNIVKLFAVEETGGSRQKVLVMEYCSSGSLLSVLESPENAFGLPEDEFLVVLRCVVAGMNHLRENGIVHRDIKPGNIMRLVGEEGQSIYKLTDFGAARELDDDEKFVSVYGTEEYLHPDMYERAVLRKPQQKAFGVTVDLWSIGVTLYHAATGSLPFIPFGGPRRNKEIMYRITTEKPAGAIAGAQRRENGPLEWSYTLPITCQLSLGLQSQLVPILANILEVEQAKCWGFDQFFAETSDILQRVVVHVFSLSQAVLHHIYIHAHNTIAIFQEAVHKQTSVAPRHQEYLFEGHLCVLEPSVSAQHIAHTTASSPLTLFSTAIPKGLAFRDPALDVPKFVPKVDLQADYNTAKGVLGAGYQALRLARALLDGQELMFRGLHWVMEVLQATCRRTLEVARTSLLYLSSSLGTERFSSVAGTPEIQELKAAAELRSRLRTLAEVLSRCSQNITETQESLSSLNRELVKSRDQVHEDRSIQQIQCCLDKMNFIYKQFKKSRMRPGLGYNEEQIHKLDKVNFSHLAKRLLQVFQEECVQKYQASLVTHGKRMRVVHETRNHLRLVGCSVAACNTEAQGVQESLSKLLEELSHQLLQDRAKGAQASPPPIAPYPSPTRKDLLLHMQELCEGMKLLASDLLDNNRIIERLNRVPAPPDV

| SMILES | Activity [1] | inhibition [2] | inhibition [3] | Activity [4] | Activity [5] | Activity [6] | Activity [7] | Activity [8] | Activity [9] | Activity [10] | Activity [11] | Activity [12] | Activity [13] | Activity [14] | Activity [15] | Activity [16] | Activity [17] | Activity [18] | Activity [19] |
| --- | --- | --- | --- | --- | --- | --- | --- | --- | --- | --- | --- | --- | --- | --- | --- | --- | --- | --- | --- |
| COc1ccc(/C=C/C(=O)Nc2cc(-c3[nH]c(SC)nc3-c3ccc(F)cc3)ccn2)c(OC)c1 | 92% | 73% | 76% | 27% | 92% | 98% | 76% |  |  |  |  |  |  |  |  |  |  |  |  |
| COc1ccc(/C=C/C(=O)Nc2cc(-c3[nH]c([S+](C)[O-])nc3-c3ccc(F)cc3)ccn2)c(OC)c1 (stereo not drawn) | 105% | 82% | 86% | 18% | 98% | 109% | 84% |  |  |  |  |  |  |  |  |  |  |  |  |
| CC(C)c1onc(-c2ccc(F)cc2)c1-c1ccncc1 |  |  |  |  |  |  |  | 94% | 89% | 104% | 104% | 100% | 105% | 81% | 42% | 81% | 93% | 79% | 81% |
| CC(C)c1noc(-c2ccc(F)cc2)c1-c1ccncc1 |  |  |  |  |  |  |  | 94% | 98% | 93% | 100% | 89% | 96% | 78% | 64% | 95% | 94% | 81% | 71% |
